The array DNA melting data of Ke et al. (doi:10.1101/2024.01.08.574731)

What was measured:
[1] = folding enthalpy; higher = less favourable; fluorescence melt of hairpins on a sequencing array, two-state fit; settings: sodium 0.088 M
Summary of the method: (§1)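 Bootstrapped two-state fits yielded melting temperature and folding enthalpy for library hairpins. Cy3 fluorescence, with annealed Cy3 and quencher oligos, was imaged on a sequenced MiSeq flow cell in 50 mM Na-HEPES pH 8.0, 25 mM NaCl in 2.5 °C steps up to 60 °C, and normalised to pre-quench Cy3 and to control constructs. Four replicates were combined by inverse variance, and fitted temperatures were raised by 9.35 °C to match UV melts.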

[2] = melting temperature; fluorescence melt of hairpins on a sequencing array, two-state fit, raised by 9.35 °C to match UV melts; settings: sodium 0.088 M
Summary of the method: as §1

| Sequence | folding enthalpy [1] [kcal/mol] | Tm [2] [°C] |
| --- | --- | --- |
| GCTCGATCGAAAGATAGC (((..(((....)))))) | -11.7 | 28.1 |
| GCTCGCACGAAAGTGAGC (((..(((....)))))) | -21.2 | 49.6 |
| GCTCGCCCGAAAGGGAGC (((..(((....)))))) | -16.8 | 48.4 |
| GCTCGCGAAAGCGATAGC ((((((....)))..))) | -14.4 | 50.3 |
| GCTCGCGAAAGCGCAGC ((((((....))).))) | -19.6 | 54.4 |
| GCTCGCGAAAGCGGAGC ((((((....))).))) | -22.9 | 67.9 |
| GCTCGCGAAAGCGGTAGC ((((((....)))..))) | -15.4 | 51 |
| GCTCGCGGAAACGCGAAC (.(((((....))))).) | -11.3 | 48.9 |
| GCTCGGCCGAAAGGCAGC (((..(((....)))))) | -8.78 | 55.6 |
| GCTCGGCGAAAGCCAGC (((.(((....)))))) | -17.4 | 62.9 |
| GCTCGGCGAAAGCCATGC ((..(((....)))..)) | -10.7 | 49.8 |
| GCTCGGCGAAAGCCTTGC ((..(((....)))..)) | -11.4 | 50.2 |
| GCTCGGCGAAAGCGGGGC ((.(.((....)).).)) | -20.6 | 61.1 |
| GCTCGGCGAAAGCGGTGC ((.(.((....)).).)) | -13 | 57.6 |
| GCTCGGCGAAAGCGTAGC (((..((....))..))) | -12.9 | 39.3 |
| GCTCGGCGAAAGCTGCGC ((.(.((....)).).)) | -17.4 | 56.2 |
| GCTCGGCGAAAGCTGTGC ((.(.((....)).).)) | -15.4 | 60.2 |
| GCTCGGGGAAACTCGGGC ((.((.(....).)).)) | -26 | 46.6 |
| GCTCGGTCGAAAGACAGC (((..(((....)))))) | -12.3 | 41.2 |
| GCTCGTCGAAAGACAAGC (((.(((....))).))) | -24.7 | 49.5 |
| GCTCTAGAAATAGAGC ((((((....)))))) | -34.1 | 50.9 |
| GCTCTCGAAAGAGAGAGC ((((((....)))..))) | -19.5 | 57.2 |
| GCTCTCGAAAGAGCAGC ((((((....))).))) | -15.4 | 48.2 |

| Sequence | folding enthalpy [1] [kcal/mol] | Tm [2] [°C] |
| --- | --- | --- |
| GCTCTCGAAAGAGCGAGC ((((((....)))..))) | -15.1 | 49.3 |
| GCTCTCGAAAGAGGAGC ((((((....))).))) | -29.2 | 50.6 |
| GCTCTCGAAAGAGGCAGC ((((((....)))..))) | -15.5 | 42.3 |
| GCTCTCGGAAACGAAAGC (((.(((....))).))) | -28.5 | 39.4 |
| GCTCTGACGAAAGTCAGC (((..(((....)))))) | -7.47 | 31.3 |
| GCTCTGCGAAAGCATGGC ((..(((....)))..)) | -19.6 | 40.1 |
| GCTCTGCGAAAGCGGCGC ((.(.((....)).).)) | -17.2 | 50.5 |
| GCTCTGCGAAAGCTGCGC ((.(.((....)).).)) | -18.4 | 44.2 |
| GCTCTGCGAAAGCTGGGC ((.(.((....)).).)) | -21.4 | 54.3 |
| GCTCTGGAAACAGAGC ((((((....)))))) | -37.3 | 62.2 |
| GCTCTGGGAAACCAAAGC (((.(((....))).))) | -23.7 | 35.5 |
| GCTCTGGGAAACCGGAGC ((((.((....)).)))) | -52.9 | 57.2 |
| GCTCTGGGAAACTAGGGC ((.((.(....).)).)) | -27.7 | 36.5 |
| GCTCTGTCGAAAGACAGC (((..(((....)))))) | -8.62 | 36.5 |
| GCTCTTCGAAAGAAAGC (((.(((....)))))) | -20.6 | 36.1 |
| GCTCTTGGAAACAAGAAC (.(((((....))))).) | -16.3 | 31.4 |
| GCTGAACGAAAGTTAAGC (((.(((....))).))) | -31.4 | 50.6 |
| GCTGAACGAAAGTTGAGC (((.(((....))).))) | -31.4 | 48.7 |
| GCTGACGAAAGTCAAAGC ((((((....)))..))) | -17.9 | 48.7 |
| GCTGACGAAAGTCAAGC ((((((....))).))) | -28.8 | 56.3 |
| GCTGACGAAAGTCATAGC ((((((....)))..))) | -15.9 | 47.1 |
| GCTGACGAAAGTCGGAGC ((((((....)))..))) | -16.5 | 45.7 |
| GCTGACGAAAGTCGTAGC ((((((....)))..))) | -21.6 | 47.1 |

| Sequence | folding enthalpy [1] [kcal/mol] | Tm [2] [°C] |
| --- | --- | --- |
| GCTGACGAAAGTCTAAGC ((((((....)))..))) | -19.1 | 47.1 |
| GCTGACGCGAAAGCGAGC (((..(((....)))))) | -13.9 | 47.1 |
| GCTGACGGAAACATCAGC (((((.(....).))))) | -35.1 | 44.3 |
| GCTGACGGAAACGCCAAC (.((.((....)).)).) | -14.1 | 25.9 |
| GCTGACTCGAAAGAGAGC (((..(((....)))))) | -14.6 | 31.6 |
| GCTGAGCGAAAGCACGGC ((.(.((....)).).)) | -21.5 | 56.8 |
| GCTGAGCGAAAGCATAGC (((..((....))..))) | -18.9 | 50 |
| GCTGAGCGAAAGCTGTGC ((..(((....)))..)) | -17.8 | 45.5 |
| GCTGAGGCGAAAGCCAGC (((..(((....)))))) | -22.3 | 52.8 |
| GCTGAGGGAAACCTCAAC (.(((((....))))).) | -18.9 | 36.6 |
| GCTGATCCGAAAGGAAGC (((..(((....)))))) | -18 | 39 |
| GCTGATCGAAAGATAAGC (((.(((....))).))) | -35.1 | 49.5 |
| GCTGATCGAAAGATGAGC (((.(((....))).))) | -32.2 | 48 |
| GCTGATGAAAATCAGC ((((((....)))))) | -35.8 | 60.6 |
| GCTGATGCGAAAGCAAGC (((..(((....)))))) | -19.4 | 43.5 |
| GCTGATGGAAACATCAAC (.(((((....))))).) | -21 | 36 |
| GCTGATGGAAACGTCAGC (((((.(....).))))) | -40.3 | 53.3 |
| GCTGCCACGAAAGTGAGC (((..(((....)))))) | -13.1 | 50.2 |
| GCTGCCCGAAAGGGTAGC (((.(((....))).))) | -40.5 | 69 |
| GCTGCCGAAAGGCAAAGC ((((((....)))..))) | -14.8 | 57.1 |
| GCTGCCGAAAGGCTCAGC ((((((....)))..))) | -15 | 44.4 |
| GCTGCCGGAAACAGCAGC (((((.(....).))))) | -34.1 | 53.8 |
| GCTGCCGGAAACGGTGGC ((..(((....)))..)) | -40 | 55.1 |

| Sequence | folding enthalpy [1] [kcal/mol] | Tm [2] [°C] |
| --- | --- | --- |
| GCTGCGACGAAAGTCAGC (((..(((....)))))) | -13.4 | 51.4 |
| GCTGCGCGAAAGCACCGC ((.(.((....)).).)) | -21.4 | 41.3 |
| GCTGCGCGAAAGCCTAGC (((..((....))..))) | -15.7 | 42.4 |
| GCTGCGCGAAAGCTCAGC ((((.((....)).)))) | -35.4 | 64.4 |
| GCTGCTGCGAAAGCAAGC (((..(((....)))))) | -11.7 | 54.1 |
| GCTGCTGGAAACAGTGGC ((..(((....)))..)) | -40.2 | 47.6 |
| GCTGCTGGAAACGGTAGC (((.(.(....).).))) | -31.3 | 41.3 |
| GCTGGAGGAAACTCTGGC ((..(((....)))..)) | -28 | 41.6 |
| GCTGGCCGAAAGGCAGC (((.(((....)))))) | -20.6 | 65.8 |
| GCTGGCCGAAAGGCGAGC (((.(((....))).))) | -26.3 | 66.5 |
| GCTGGCGAAAGCCACAGC ((((((....)))..))) | -13.9 | 49.5 |
| GCTGGCGAAAGCCAGAGC ((((((....)))..))) | -9.92 | 63.3 |
| GCTGGCGAAAGCCTAAGC ((((((....)))..))) | -16.5 | 51.5 |
| GCTGGCGGAAACGTCAGC ((((.((....)).)))) | -43.2 | 61.2 |
| GCTGGGAAACCAGC (((((....))))) | -29.9 | 65.4 |
| GCTGGGACGAAAGTCAGC (((..(((....)))))) | -19.3 | 46.3 |
| GCTGGGCGAAAGCACTGC ((.(.((....)).).)) | -29.4 | 61.3 |
| GCTGGGCGAAAGCCCCGC ((.((((....)))).)) | -16.1 | 58.5 |
| GCTGGGCGAAAGCCTGGC ((..(((....)))..)) | -24.5 | 60.9 |
| GCTGGGCGAAAGCGAAGC (((..((....))..))) | -20 | 47.5 |
| GCTGGGCGAAAGCTGAGC (((..((....))..))) | -21 | 49.3 |
| GCTGGGGAAACCCAGC ((((((....)))))) | -37.5 | 69.3 |
